Source: ChEMBL document CHEMBL4311940, “Design, Synthesis, and Biological Evaluation of 4-Methyl Quinazoline Derivatives as Anticancer Agents Simultaneously Targeting Phosphoinositide 3-Kinases and Histone Deacetylases” (J Med Chem, 2019)
Active and inactive are the calls of the source. The calls are words filed in the database; no cut-off is given here.

What was measured:
Homo sapiens [1] = organism: Homo sapiens; assay: Selectivity ratio, ratio of IC50 for recombinant human PIK3CB to recombinant human His-tagged PIK3CD/PIK3R1 expressed in baculovirus expression system
Homo sapiens [2] = organism: Homo sapiens; assay: Selectivity ratio, ratio of IC50 for recombinant human PI3Kalpha to recombinant human His-tagged PIK3CD/PIK3R1 expressed in baculovirus expression system
[3] = target: Phosphatidylinositol 4,5-bisphosphate 3-kinase catalytic subunit alpha isoform (Homo sapiens, UniProt P42336); assay: Inhibition of recombinant human PI3Kalpha using PIP2 as substrate incubated for 1 hr by kinase-glo assay
Homo sapiens [4] = organism: Homo sapiens; assay: Inhibition of PI3K in human HCT116 cells assessed as reduction in AKT phosphorylation at S473 residue at 0.02 to 0.5 uM after 16 hrs by Western blot analysis; type: cell-based
Procedure, shortened: (§1)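 Immunoblot of HCT116 lysates (RIPA). 40 μg protein per lane on 10−12% SDS-PAGE, transferred to nitrocellulose, blocked 0.5 h in 5% milk/TBST. Primary antibodies 1:1000 overnight at 4 °C, secondary 1:1000 for 1 h, bands visualized by enhanced ECL.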

[5] = Selectivity index, ratio of IC50 for human LO2 cells to IC50 for human HCT116 cells; type: toxicity; details: LO2 cells and HCT116 cells, read-out: Ratio IC50
Procedure, shortened: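 Ratio of IC50s from the MTT assay: PBMC or LO2 cells versus HCT116. Cells seeded at 2000/well, attached overnight at 37 °C, treated 96 h, MTT 4 h, formazan dissolved in DMSO, A570.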

[6] = target: Protein deacetylase HDAC6 (Homo sapiens, UniProt Q9UBN7); assay: Inhibition of HDAC6 (unknown origin) using Ac-peptide as substrate preincubated for 15 mins followed by substrate addition and measured after 1 hr
[7] = Tmax in ICR mouse at 30 mg/kg, po measured after 0.083 to 24 hrs by LC/MS/MS analysis; type: ADME, organism-based; details: in vivo
Procedure, shortened: (§2)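 Male-unspecified ICR mice, 3 per group iv (3 mg/kg in 10% DMSO/saline) and 5 per group po (30 mg/kg in 0.5% cmc/0.3% Tween 80). Blood sampled 0.033 (iv) or 0.083 (po) to 24 h. Plasma extracted with acetonitrile, analysed by LC/MS/MS; noncompartmental analysis.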

[8] = Mutagenicity in Salmonella typhimurium TA1535 at 5 to 500 ug/plate in presence of s9 mix by Ames test; type: toxicity, subcellular; details: salmonella enterica subsp. enterica serovar typhimurium
Procedure, shortened: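 Plate incorporation method at 5, 50 and 500 μg/plate, with and without S9 activation. At least three plates per dose, incubated 72 h at 37 °C, revertants counted. Mean revertants compared with vehicle and positive controls.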

[9] = target: Histone deacetylase (Homo sapiens) (UniProt Q13547+O15379+Q9UBN7+Q92769+Q9UQL6+Q8WUI4+Q9BY41+Q96DB2+P56524+Q9UKV0+Q969S8); assay: Inhibition of HDAC in human HCT116 cells assessed as increase in acetylated p53 levels after 16 hrs by Western blot analysis; type: cell-based
Procedure, shortened: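 HCT116 cells lysed in RIPA after washes in cold PBS. 40 μg protein run on 10−12% SDS-PAGE and transferred to nitrocellulose. Membrane blocked in 5% milk/TBST for 0.5 h, primary antibodies 1:1000 overnight at 4 °C, secondary 1:1000 for 1 h, ECL detection.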

Homo sapiens [10] = organism: Homo sapiens; assay: Inhibition of HDAC/PI3K in human HCT116 cells assessed as increase in cleaved caspase-3 level at 0.02 to 0.5 uM after 16 hrs by Western blot analysis; type: cell-based; procedure, shortened: as §1
[11] = Drug level in tumor of human HGC27 cells xenografted in BALB/c mouse at 100 mg/kg, po measured 0.5 hrs post last dose; type: ADME, organism-based, Neoplasm; details: read-out: Drug uptake
Procedure, shortened: (§3)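 HGC-27 xenografted nude mice dosed po (0.5% cmc/Tween 80) or ip (saline); at end of treatment, 0.5 h after final dose, plasma and tumor tissue collected and compound concentration measured (ng/mL plasma, ng/g tumor).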

[12] = Drug metabolism in rat bile assessed as glucuronide metabolite formation at 0.74 mg/kg, iv after 1 hr by LC/MS/MS analysis; type: ADME, organism-based; details: in vivo
[13] = Toxicity in athymic nude BALB/c mouse xenografted with human HCT116 cells assessed as reduction in body weight at 100 to 150 mpk, po measured 2 times every week; type: organism-based; details: in vivo
[14] = Drug level in tumor of human HCT116 cells xenografted in athymic nude BALB/c mouse at 150 mpk, po by LC/MS/MS analysis; type: ADME, organism-based, Neoplasm; details: in vivo, 150 mg/kg
Procedure, shortened: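 HCT116 xenografted nude mice given daily oral doses; tumor tissue sampled 1 h after final dose and compound level measured (ng/g).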

[15] = Drug level in BALB/c mouse plasma xenografted with human HGC27 cells at 30 mg/kg, ip measured 0.5 hrs post last dose; type: ADME, organism-based; procedure, shortened: as §3
HCT-116 [16] = assay: Antitumor activity against human HCT116 cells xenografted in athymic nude BALB/c mouse assessed as tumor growth inhibition at 100 mpk, po measured 2 times every week relative to control; type: functional; details: HCT-116, po, read-out: TGI
Procedure, shortened: (§4)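 Female BALB/c-nu/nu mice, 6–8 weeks, given 2 × 10^6 HCT116 cells in 0.2 mL saline s.c. right flank; randomized at 100–200 mm3. Daily oral dosing in 0.5% cmc with Tween 80; vehicle controls.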

[17] = Drug level in BALB/c mouse plasma xenografted with human HGC27 cells at 200 mg/kg, po measured 0.5 hrs post last dose; type: ADME, organism-based; procedure, shortened: as §3
[18] = Drug level in tumor of human HGC27 cells xenografted in BALB/c mouse at 30 mg/kg, ip measured 0.5 hrs post last dose; type: ADME, organism-based, Neoplasm; details: read-out: Drug uptake; procedure, shortened: as §3
Mus musculus = assay: In vivo inhibition of PI3K in tumor of human HCT116 cells xenografted in athymic nude BALB/c mouse assessed as reduction in phosphorylated AKT expression at S473 residue by DAB staining based immunohistochemistry method; type: functional, organism-based
Procedure, shortened: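 HCT116 xenograft tumors from treated and vehicle mice stained immunohistochemically for Ki67, acetyl-H3 and p-AKT(S473) (200×); integrated optical density quantified; mean ± SEM, n = 5−7, one-way ANOVA versus vehicle.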

[19] = Drug level in tumor of human HGC27 cells xenografted in BALB/c mouse at 200 mg/kg, po measured 0.5 hrs post last dose; type: ADME, organism-based, Neoplasm; details: read-out: Drug uptake; procedure, shortened: as §3
[20] = Half life in mouse plasma at 0.02 mM by LC/MS analysis; type: ADME, cell-free
Procedure, shortened: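 Spiking solution of 0.02 mM compound, 0.05 mM sodium phosphate, 0.5% BSA prewarmed 5 min at 37 °C, mixed with prewarmed mouse plasma; quenched with acetonitrile at time points; LC/MS; T1/2 = 0.693/K from ln(concentration) vs time.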

[21] = Terminal half life in ICR mouse at 3 mg/kg, iv measured after 0.033 to 24 hrs by LC/MS/MS analysis; type: ADME, organism-based; details: in vivo, read-out: beta t1/2 (converted); procedure, shortened: as §2
HGC-27 = assay: Antitumor activity against human HGC27 cells xenografted in athymic nude BALB/c mouse assessed as tumor growth inhibition at 100 mpk, po measured 2 times every week; type: functional; details: HGC-27, po, read-out: TGI
HCT-116 [22] = assay: Antitumor activity against human HCT116 cells xenografted in po dosed athymic nude BALB/c mouse assessed as tumor growth inhibition measured 2 times every week; type: functional, organism-based; procedure, shortened: as §4

Chain of Phosphatidylinositol 4,5-bisphosphate 3-kinase catalytic subunit alpha isoform (P42336 whole entry, canonical isoform): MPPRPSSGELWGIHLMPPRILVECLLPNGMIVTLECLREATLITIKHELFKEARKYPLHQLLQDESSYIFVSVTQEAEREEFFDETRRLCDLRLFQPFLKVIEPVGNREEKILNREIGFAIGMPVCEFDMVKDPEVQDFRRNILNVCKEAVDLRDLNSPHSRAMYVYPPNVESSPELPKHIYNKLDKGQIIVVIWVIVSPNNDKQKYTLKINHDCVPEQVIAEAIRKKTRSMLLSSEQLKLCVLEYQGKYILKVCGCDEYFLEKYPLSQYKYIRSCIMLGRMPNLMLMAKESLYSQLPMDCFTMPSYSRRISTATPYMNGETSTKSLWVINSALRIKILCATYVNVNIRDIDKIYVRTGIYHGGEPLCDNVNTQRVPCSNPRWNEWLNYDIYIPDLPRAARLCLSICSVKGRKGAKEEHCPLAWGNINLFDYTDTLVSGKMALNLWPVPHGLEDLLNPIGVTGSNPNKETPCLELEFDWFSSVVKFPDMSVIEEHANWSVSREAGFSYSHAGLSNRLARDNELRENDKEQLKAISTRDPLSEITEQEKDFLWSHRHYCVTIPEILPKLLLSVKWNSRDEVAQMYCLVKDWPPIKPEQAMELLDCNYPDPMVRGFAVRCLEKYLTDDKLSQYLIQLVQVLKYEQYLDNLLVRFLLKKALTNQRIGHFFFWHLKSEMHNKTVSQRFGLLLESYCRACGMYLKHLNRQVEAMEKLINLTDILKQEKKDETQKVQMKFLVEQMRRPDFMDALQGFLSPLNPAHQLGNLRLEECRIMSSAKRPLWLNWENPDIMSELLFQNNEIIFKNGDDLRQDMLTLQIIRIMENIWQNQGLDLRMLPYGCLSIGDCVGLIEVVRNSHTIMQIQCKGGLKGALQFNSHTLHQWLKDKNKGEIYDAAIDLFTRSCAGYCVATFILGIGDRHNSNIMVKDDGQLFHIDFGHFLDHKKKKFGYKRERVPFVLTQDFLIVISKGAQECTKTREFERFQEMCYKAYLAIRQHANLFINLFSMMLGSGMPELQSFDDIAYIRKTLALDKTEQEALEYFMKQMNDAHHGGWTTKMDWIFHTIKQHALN
Chain of Protein deacetylase HDAC6 (Q9UBN7 whole entry): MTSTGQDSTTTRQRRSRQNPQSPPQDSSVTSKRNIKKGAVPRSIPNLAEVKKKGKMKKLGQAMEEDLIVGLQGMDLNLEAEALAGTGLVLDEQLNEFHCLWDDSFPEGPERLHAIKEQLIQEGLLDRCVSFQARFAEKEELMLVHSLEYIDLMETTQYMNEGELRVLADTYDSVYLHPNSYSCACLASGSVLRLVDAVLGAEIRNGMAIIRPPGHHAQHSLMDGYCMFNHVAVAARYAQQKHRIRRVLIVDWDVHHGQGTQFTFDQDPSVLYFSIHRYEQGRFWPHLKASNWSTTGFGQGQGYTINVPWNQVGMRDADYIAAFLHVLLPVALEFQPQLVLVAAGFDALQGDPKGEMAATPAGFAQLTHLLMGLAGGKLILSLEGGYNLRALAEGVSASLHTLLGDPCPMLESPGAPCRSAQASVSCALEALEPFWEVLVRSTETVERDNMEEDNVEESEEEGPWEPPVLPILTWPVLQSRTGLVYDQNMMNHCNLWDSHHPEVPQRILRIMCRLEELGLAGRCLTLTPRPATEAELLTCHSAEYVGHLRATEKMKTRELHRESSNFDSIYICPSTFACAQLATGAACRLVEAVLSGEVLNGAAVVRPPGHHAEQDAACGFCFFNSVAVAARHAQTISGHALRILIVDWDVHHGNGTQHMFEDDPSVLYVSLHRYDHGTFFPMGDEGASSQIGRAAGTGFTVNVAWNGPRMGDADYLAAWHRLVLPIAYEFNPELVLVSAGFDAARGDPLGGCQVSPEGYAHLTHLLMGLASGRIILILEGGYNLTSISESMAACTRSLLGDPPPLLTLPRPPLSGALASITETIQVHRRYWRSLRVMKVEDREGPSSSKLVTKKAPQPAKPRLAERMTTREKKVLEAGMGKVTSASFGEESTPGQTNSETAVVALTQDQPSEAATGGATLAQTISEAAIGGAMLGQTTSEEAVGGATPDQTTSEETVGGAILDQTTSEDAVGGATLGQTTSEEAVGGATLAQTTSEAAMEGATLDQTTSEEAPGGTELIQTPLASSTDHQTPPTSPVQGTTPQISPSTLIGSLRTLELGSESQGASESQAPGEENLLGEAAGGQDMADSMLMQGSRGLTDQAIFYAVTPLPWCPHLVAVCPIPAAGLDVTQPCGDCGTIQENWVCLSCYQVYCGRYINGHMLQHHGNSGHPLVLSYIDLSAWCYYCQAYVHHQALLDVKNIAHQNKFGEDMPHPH

Compound `COc1ccc(-c2cc(OCCN(C)c3ncc(C(=O)NO)cn3)c3ncnc(C)c3c2)cn1` has a Ratio IC50 (Homo sapiens [1]) greater than 5, a Ratio IC50 (Homo sapiens [2]) greater than 5 and an IC50 [3] of 226 nM. The inhibition (Homo sapiens [4]) was “Active”, the selectivity ratio [5] was 1430 and the IC50 [6] was 17 nM. The Tmax [7] was 108 min, the Activity [8] was “Non-Toxic” and the inhibition [9] was “Dose-dependent effect”. The inhibition (Homo sapiens [10]) was “Active”.
With `COc1ncc(-c2cc(OCCCCCCC(=O)NO)c3ncnc(C)c3c2)cc1F` the concentration at 0.5 h [11] was 36.6 ng/g, the Drug metabolism [12] was “Metabolite_Detected” and the Activity [13] was “Toxic”. It also gave a Drug uptake [14] of 74.8 ng/g, a concentration at 0.5 h [15] of 577 ng/mL and an inhibition in vivo at 100 mg/kg (HCT-116 [16]) of 18.3%. For the same compound, the concentration at 0.5 h [17] was 232 ng/mL, the concentration at 0.5 h [18] was 370 ng/g and the inhibition (Mus musculus) was “Dose-dependent effect”. The Tmax [7] was 18 min, the Activity [8] was “Non-Toxic” and the concentration at 0.5 h [19] was 105 ng/g. It also gave a half-life at 20 µM [20] of 72 min, a half-life [21] of 19.8 min and an inhibition in vivo at 100 mg/kg (HGC-27) of 15.2%. The Activity (HCT-116 [22]) was “Dose-dependent effect”.
